This passage reports inhibition and IC50 results from ChEMBL document CHEMBL1122537, “Acidic furo[3,2-b]indoles. A new series of potent antiallergy agents” (J Med Chem, 1984).

What is called inhibition is how much of the control response was suppressed. The pIC50 is the negative decadic logarithm of the IC50, by convention in mol/L.

Structures are written as SMILES. pIC50: −log10 of the molar value.

One test is filed under the species Cavia porcellus. The test is described as follows: Compound was evaluated in vitro by SDT (Schultz-Dale Test) against isolated guinea pig lung strips repeatedly challenged with antigen in the presence of an antihistamine (H1) at a concentration 10 uM. Type of test: functional.
Regarding `O=C(O)c1cc2c(o1)c1ccccc1n2-c1ccccc1`, the inhibition at 10 µM amounted to 33%. Consider `CCOc1c(C(=O)OC)oc2c3cc(OC)ccc3n(-c3ccccc3)c12`, for which the inhibition at 10 µM was 24%. The same measure, in the same setting: next, `COC(=O)c1oc2c3cc(OC)ccc3n(-c3ccccc3)c2c1OC`: 23%.

The species named for the next test is Cavia porcellus. The test is described as follows: Compound was evaluated in vitro by SDT (Schultz-Dale Test) against isolated guinea pig lung strips repeatedly challenged with antigen in the presence of an antihistamine (H1); b = No activity at a concentration 30 uM. The format is functional.
Consider `COC(=O)c1oc2c3ccccc3n(-c3ccccc3)c2c1OC`, for which the inhibition entry is “No activity”.

The species entered for a further test is Cavia porcellus. Put plainly: In vitro Schultz-Dale Test against isolated guinea pig lung strips repeatedly challenged with antigen in the presence of an antihistamine (H1) at a concentration 30 uM. Type of test: functional.
On to `COc1ccc2c(c1)c1oc(C(=O)Nc3nn[nH]n3)c(OC)c1n2-c1ccccc1`, for which the pIC50 was 6.05. The same measure, in the same setting: then `CCCc1c2c(c(O)c3c(=O)cc(C(=O)O)oc13)CCCC2` [PROXICROMIL], with 5.20; and `CCCc1c(OCC(O)COc2ccc3c(=O)cc(C(=O)O)oc3c2CCC)ccc(C(C)=O)c1O` (stereo unspecified) [FPL-55712], with 5.62; and `CCOc1c(C(=O)O)oc2c3ccccc3n(-c3ccccc3)c12`, with 5.49. On the same count and under the same terms, next, `COc1ccc2c(c1)c1oc(C(=O)O)c(OC)c1n2-c1ccccc1`: 5.55. On the same count and under the same terms, then `CCOc1c(C(=O)Nc2nn[nH]n2)oc2c3cc(OC)ccc3n(-c3ccccc3)c12`, with 5.66; and `COc1c(C(=O)O)oc2c3ccccc3n(-c3ccccc3)c12`, with 5.34.

`CCOc1c(C(=O)Nc2nn[nH]n2)oc2c3ccccc3n(-c3ccccc3)c12`: the pIC50 was 6.70. Still for that read-out and setting: then `CCOc1c(-c2nn[nH]n2)oc2c3cc(OC)ccc3n(-c3ccccc3)c12`, with 5.77. Take `COc1ccc2c(c1)c1oc(C(=O)Nc3nn[nH]n3)c(OC(C)C)c1n2-c1ccccc1`: the pIC50 is 5.55. On to `CCOc1c(C(=O)O)oc2c3cc(OC)ccc3n(-c3ccccc3)c12`, for which the pIC50 is 5.37. Take `CCOc1c(-c2nn[nH]n2)oc2c3ccccc3n(-c3ccccc3)c12`: the pIC50 was 5.49. Same read-out and setting: then `COc1c(C(=O)Nc2nn[nH]n2)oc2c3ccccc3n(-c3ccccc3)c12`, with 6.30; and `COc1ccc2c(c1)c1oc(-c3nn[nH]n3)c(OC)c1n2-c1ccccc1`, with 5.82. The same measure, in the same setting: next, `CC(C)Oc1c(C(=O)O)oc2c3ccccc3n(-c3ccccc3)c12`: 5.43; `COc1c(-c2nn[nH]n2)oc2c3ccccc3n(-c3ccccc3)c12`: 5.54.

For the compound `CC(C)Oc1c(C(=O)Nc2nn[nH]n2)oc2c3ccccc3n(-c3ccccc3)c12`, the pIC50 is 7.22. The same measure, in the same setting: next, `COc1c(C(=O)Nc2nn[nH]n2)oc2c3ccccc3n(C)c12`: 4.67.

The species entered for the next test is Cavia porcellus. Put plainly: Compound was evaluated in vitro by SDT (Schultz-Dale Test) against isolated guinea pig lung strips repeatedly challenged with antigen in the presence of an antihistamine (H1); c = No activity at a concentration 30 uM. Type of test: functional.
Turning to `COc1c(C(=O)O)oc2c3ccccc3n(C)c12`, the IC50 result is on record as “No activity”.

As to `COc1c(-c2nn[nH]n2)oc2c3ccccc3n(C)c12`, the IC50 entry is recorded as “No activity”.

For a further test, the species on record is Cavia porcellus. Put plainly: Compound was evaluated in vitro by SDT (Schultz-Dale Test) against isolated guinea pig lung strips repeatedly challenged with antigen in the presence of an antihistamine (H1) at a concentration 30 uM; i = No significant activity at 1.0 uM. Type of test: functional.
As to `CCCCCCCCCOc1c(C(=O)Nc2nn[nH]n2)oc2c3ccccc3n(-c3ccccc3)c12`, the IC50 entry is listed as “No significant activity”.

The species entered for another test is Cavia porcellus. The test is described as follows: Compound was evaluated in vitro by SDT (Schultz-Dale Test) against isolated guinea pig lung strips repeatedly challenged with antigen in the presence of an antihistamine (H1) at a concentration […]. The format is functional. Put shortly:
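Lung strips in Tyrode's pH 7.4, 37 °C, with mepyramine 1 µM, at 300 mg base-line tension. Drug in 0.2% NaHCO3 is added 15 min before the ovalbumin bolus. Percent inhibition is taken against the tissue's prior control contraction, usually on four or more tissues. IC50 by linear regression.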
On to `CC(C)NCC(O)c1ccc(O)c(O)c1` (stereo unspecified) [ISOPROTERENOL], for which the pIC50 was 9.82.
